According to ChEMBL document CHEMBL4261517, “A structurally guided dissection-then-evolution strategy for ligand optimization of smoothened receptor” (Medchemcomm, 2017):

Key:
[1] = molecular target: Protein smoothened (Mus musculus, UniProt P56726); test: Antagonist activity at Smo receptor in mouse NIH/3T3 cells harboring GRE-Luc assessed as inhibition of SAG-induced Hh signaling pathway preincubated for 1 to 2 hrs followed by SAG addition and measured after 24 hrs by Bright-Glo luciferase reporter gene assay; format: functional, cell-based
Sequence of Protein smoothened (P56726 whole entry): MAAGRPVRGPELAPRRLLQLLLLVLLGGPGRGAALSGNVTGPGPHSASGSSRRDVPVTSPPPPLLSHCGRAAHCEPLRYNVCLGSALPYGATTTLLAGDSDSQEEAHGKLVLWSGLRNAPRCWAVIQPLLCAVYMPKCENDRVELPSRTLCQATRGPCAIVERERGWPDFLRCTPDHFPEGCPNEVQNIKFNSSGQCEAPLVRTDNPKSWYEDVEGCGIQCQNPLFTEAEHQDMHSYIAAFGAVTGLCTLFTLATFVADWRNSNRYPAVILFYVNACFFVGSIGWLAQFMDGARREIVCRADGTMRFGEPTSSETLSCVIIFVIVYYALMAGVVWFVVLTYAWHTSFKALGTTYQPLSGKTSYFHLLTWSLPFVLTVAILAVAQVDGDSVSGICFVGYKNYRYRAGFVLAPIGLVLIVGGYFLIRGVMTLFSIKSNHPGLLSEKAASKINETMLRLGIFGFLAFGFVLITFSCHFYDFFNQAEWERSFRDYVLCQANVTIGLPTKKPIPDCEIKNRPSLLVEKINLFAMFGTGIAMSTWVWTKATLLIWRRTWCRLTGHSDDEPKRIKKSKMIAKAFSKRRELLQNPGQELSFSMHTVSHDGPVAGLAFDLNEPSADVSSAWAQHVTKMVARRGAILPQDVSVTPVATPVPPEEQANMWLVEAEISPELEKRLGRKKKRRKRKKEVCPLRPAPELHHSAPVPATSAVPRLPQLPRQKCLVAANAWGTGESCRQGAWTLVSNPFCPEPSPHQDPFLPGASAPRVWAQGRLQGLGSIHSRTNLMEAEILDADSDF
Summary of the method: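 Light II cells (NIH-3T3 stably carrying a Gli-responsive firefly luciferase reporter) treated with compound for 24 h. Luciferase read-out of Hedgehog pathway inhibition. IC50 reported as mean ± SEM from at least three independent experiments, each run in duplicate.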

[2] = molecular target: Protein smoothened (Homo sapiens) (UniProt Q99835); test: Binding affinity to recombinant human N-terminal FLAG/His10-tagged/C-terminal His10-tagged flavodoxin-fused Smo receptor expressed in HEK293F cells assessed as melting temperature at 100 uM after 40 mins by CPM dye based spectrofluorometric method; format: cell-based
Sequence of Protein smoothened (Homo sapiens) (Q99835 whole entry, the tested form may be a part): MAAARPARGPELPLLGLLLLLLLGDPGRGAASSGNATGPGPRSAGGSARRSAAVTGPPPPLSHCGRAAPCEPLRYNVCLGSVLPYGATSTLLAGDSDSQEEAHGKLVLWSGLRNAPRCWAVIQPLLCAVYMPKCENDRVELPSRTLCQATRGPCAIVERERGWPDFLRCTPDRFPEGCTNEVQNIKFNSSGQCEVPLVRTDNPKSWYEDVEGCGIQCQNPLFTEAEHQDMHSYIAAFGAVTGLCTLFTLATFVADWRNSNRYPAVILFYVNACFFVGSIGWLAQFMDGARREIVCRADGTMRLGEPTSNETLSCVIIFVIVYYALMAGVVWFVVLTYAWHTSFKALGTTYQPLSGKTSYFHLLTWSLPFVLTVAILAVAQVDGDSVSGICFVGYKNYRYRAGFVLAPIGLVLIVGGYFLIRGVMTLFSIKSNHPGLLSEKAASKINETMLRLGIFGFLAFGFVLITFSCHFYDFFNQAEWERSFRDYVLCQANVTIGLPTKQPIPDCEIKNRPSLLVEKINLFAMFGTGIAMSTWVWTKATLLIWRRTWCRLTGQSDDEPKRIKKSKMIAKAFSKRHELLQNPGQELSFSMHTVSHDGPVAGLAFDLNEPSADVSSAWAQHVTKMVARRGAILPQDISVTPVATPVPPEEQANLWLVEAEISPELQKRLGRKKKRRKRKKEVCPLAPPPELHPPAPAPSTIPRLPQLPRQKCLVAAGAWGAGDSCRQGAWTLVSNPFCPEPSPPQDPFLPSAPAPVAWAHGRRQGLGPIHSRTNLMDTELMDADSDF
Summary of the method: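 Purified SMO in micelles mixed with thiol-reactive CPM dye and thermally denatured. Fluorescence (365/460 nm) followed as exposed cysteines react. Tm taken as the temperature at which 50% of the fluorescence increase is reached.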

[3] = Stability of the compound in DMEM at […] by RP-HPLC analysis; format: physicochemical

| IC50 [1] [µM] | Tm [2] [°C] | Stability [3] | Compound |
| --- | --- | --- | --- |
| > 10 | 60.3 |  | COC(=O)c1ccc(C(=O)N(C)C2CCN(c3nnc(-c4ccnn4C)c4ccccc34)CC2)cc1 |
| 3.02 | 59.7 |  | CN(C(=O)c1ccc(C(N)=O)cc1)C1CCN(c2nnc(-c3ccnn3C)c3ccccc23)CC1 |
| 1.8 | 58.4 |  | CN(C(=O)c1ccc(OCc2ccccc2)cc1)C1CCN(c2nnc(-c3ccnn3C)c3ccccc23)CC1 |
|  |  | Stable | CN(C(=O)c1ccc(F)cc1C(F)(F)F)C1CCN(c2ccc(-c3ccnn3C)c3ccccc23)CC1 |
| > 10 | 60.2 |  | CN(C(=O)c1ccc(CC=O)cc1)C1CCN(c2nnc(-c3ccnn3C)c3ccccc23)CC1 |
| > 10 | 56.3 |  | CN(C(=O)c1ccc(S(C)(=O)=O)cc1)C1CCN(c2nnc(-c3ccnn3C)c3ccccc23)CC1 |
| 2.89 | 59 |  | CN(C(=O)c1ccc(C=O)cc1)C1CCN(c2nnc(-c3ccnn3C)c3ccccc23)CC1 |
| 0.27 | 59.6 |  | CN(C(=O)c1ccc(Oc2ccccc2)cc1)C1CCN(c2nnc(-c3ccnn3C)c3ccccc23)CC1 |
| 0.87 | 59.4 |  | CN(C(=O)c1ccc(B(O)O)cc1)C1CCN(c2nnc(-c3ccnn3C)c3ccccc23)CC1 |
| > 10 | 56.8 |  | CN(C(=O)c1ccc(NCC(=O)O)cc1)C1CCN(c2nnc(-c3ccnn3C)c3ccccc23)CC1 |
|  |  | Stable | CN(C(=O)c1ccccc1)C1CCN(c2nnc(-c3ccnn3C)c3ccccc23)CC1 |
| 1.57 | 59.1 |  | CN(C(=O)c1ccc(F)cc1)C1CCN(c2nnc(-c3ccnn3C)c3ccccc23)CC1 |
| 3.24 | 57.1 |  | CN(C(=O)c1ccc(S(N)(=O)=O)cc1)C1CCN(c2nnc(-c3ccnn3C)c3ccccc23)CC1 |
| 1.41 | 58.5 |  | CN(C)c1ccc(C(=O)N(C)C2CCN(c3nnc(-c4ccnn4C)c4ccccc34)CC2)cc1 |
| 2.68 | 59.4 |  | CN(C(=O)c1ccc(S(=O)(=O)O)cc1)C1CCN(c2nnc(-c3ccnn3C)c3ccccc23)CC1 |
| > 10 | 56.8 |  | CN(C(=O)c1ccc(C(=O)O)cc1)C1CCN(c2nnc(-c3ccnn3C)c3ccccc23)CC1 |
| 2.02 | 58.2 |  | CN(C(=O)c1ccc(N)cc1)C1CCN(c2nnc(-c3ccnn3C)c3ccccc23)CC1 |
|  |  | Stable | CN(C(=O)c1ccc(F)cc1C(F)(F)F)C1CCN(c2nnc(Cl)c3ccccc23)CC1 |
|  |  | Stable | CN(C(=O)c1ccc(F)cc1C(F)(F)F)C1CCN(c2nnc(-c3ccnn3C)c3ccccc23)CC1 [TALADEGIB] |
| 0.236 | 61 |  | CN(C(=O)c1ccc([N+](=O)[O-])cc1)C1CCN(c2nnc(-c3ccnn3C)c3ccccc23)CC1 |
|  |  | Stable | CN(Cc1ccc(F)cc1C(F)(F)F)C1CCN(c2nnc(-c3ccnn3C)c3ccccc23)CC1 |
